Measured values reported in ChEMBL document CHEMBL1817556, “Substituted lactam and cyclic azahemiacetals modulate Pseudomonas aeruginosa quorum sensing” (Bioorg Med Chem, 2011).

Columns and labels:
[1] = molecular target: T1, Acyl-homoserine-lactone synthase (Pseudomonas aeruginosa (strain ATCC 15692 / PAO1 / 1C / PRS 101 / LMG12228)) (UniProt P33883); assay: Modulation of Pseudomonas aeruginosa lacZ-fused lasI expressed in Escherichia coli DH5alpha co-expressing pBAD-lasR assessed as 3-oxo-C12-AHL-induced effect at 0.29 mM after 3 hrs by beta-galactosidase assay relative to control
T1 sequence (whole entry): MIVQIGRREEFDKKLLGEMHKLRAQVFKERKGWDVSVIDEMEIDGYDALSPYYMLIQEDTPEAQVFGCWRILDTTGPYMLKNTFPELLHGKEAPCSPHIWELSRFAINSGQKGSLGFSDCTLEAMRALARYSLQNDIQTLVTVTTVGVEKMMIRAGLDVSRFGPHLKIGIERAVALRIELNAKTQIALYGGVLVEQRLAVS
Method in brief: (§1)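 E. coli DH5α carrying pSC11 (PlasI-lacZ translational fusion) and pJN105L (PBAD-lasR) was grown overnight in LB with ampicillin (100 μg/ml) and gentamicin (15 μg/ml), then diluted to OD600 0.150. Arabinose (0.2% w/v), 3-oxo-C12-AHL (2 μM) and test compound or DMSO were added. Cultures were shaken 3 h at 37 °C. β-Galactosidase activity was read in Miller units and expressed as % of the solvent sample. Triplicates per biological replicate, repeated at least twice; paired two-tailed t-test.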

[2] = molecular target: T1, Acyl-homoserine-lactone synthase (Pseudomonas aeruginosa (strain ATCC 15692 / PAO1 / 1C / PRS 101 / LMG12228)); assay: Modulation of Pseudomonas aeruginosa lacZ-fused lasI expressed in Escherichia coli DH5alpha co-expressing pBAD-lasR assessed as 3-oxo-C12-AHL-induced effect at 1.16 mM after 3 hrs by beta-galactosidase assay relative to control; method in brief: as §1
[3] = molecular target: 3-(3-hydroxydecanoyloxy)decanoate synthase (Pseudomonas aeruginosa (strain ATCC 15692 / PAO1 / 1C / PRS 101 / LMG12228)) (UniProt Q51559); assay: Modulation of Pseudomonas aeruginosa lacZ-fused rhlA expressed in Escherichia coli DH5alpha co-expressing Ptac-rhlR assessed as C4-AHL-induced effect at 1.16 mM after 4 hrs by beta-galactosidase assay relative to control
Method in brief: (§2)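 E. coli DH5α carrying pECP61.5 (Ptac-rhlR, PrhlA-lacZ), grown overnight in LB with ampicillin 100 μg/ml and diluted to OD600 0.150. At OD600 1.0, 1 mM IPTG, 2 μM C4-HSL and compound or DMSO were added. Cultures were shaken 4 h at 37 °C, then β-galactosidase was read in Miller units. Activity is % of solvent sample, from triplicates per biological replicate, with at least two repeats.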

[4] = molecular target: T1, Acyl-homoserine-lactone synthase (Pseudomonas aeruginosa (strain ATCC 15692 / PAO1 / 1C / PRS 101 / LMG12228)); assay: Modulation of Pseudomonas aeruginosa lacZ-fused lasI expressed in Escherichia coli DH5alpha co-expressing pBAD-lasR assessed as 3-oxo-C12-AHL-induced effect at 0.58 mM after 3 hrs by beta-galactosidase assay relative to control; method in brief: as §1
[5] = molecular target: 3-(3-hydroxydecanoyloxy)decanoate synthase (Pseudomonas aeruginosa (strain ATCC 15692 / PAO1 / 1C / PRS 101 / LMG12228)) (UniProt Q51559); assay: Modulation of Pseudomonas aeruginosa lacZ-fused rhlA expressed in Escherichia coli DH5alpha co-expressing Ptac-rhlR assessed as C4-AHL-induced effect at 0.87 mM after 4 hrs by beta-galactosidase assay relative to control; method in brief: as §2
[6] = molecular target: 3-(3-hydroxydecanoyloxy)decanoate synthase (Pseudomonas aeruginosa (strain ATCC 15692 / PAO1 / 1C / PRS 101 / LMG12228)) (UniProt Q51559); assay: Modulation of Pseudomonas aeruginosa lacZ-fused rhlA expressed in Escherichia coli DH5alpha co-expressing Ptac-rhlR assessed as C4-AHL-induced effect at 0.29 mM after 4 hrs by beta-galactosidase assay relative to control
Method in brief: (§3)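 rhl reporter: E. coli DH5α carrying pECP61.5 (Ptac-rhlR, PrhlA-lacZ) was grown overnight in LB with ampicillin (100 μg/ml) only, then diluted to OD600 0.150. It was induced with 1 mM IPTG, and 2 μM C4-HSL plus compound or DMSO were added at OD600 1.0. Cultures were shaken 4 h at 37 °C. β-Galactosidase activity was read in Miller units as % of the solvent sample. Triplicates per biological replicate, at least two repeats; paired two-tailed t-test.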

[7] = molecular target: 3-(3-hydroxydecanoyloxy)decanoate synthase (Pseudomonas aeruginosa (strain ATCC 15692 / PAO1 / 1C / PRS 101 / LMG12228)) (UniProt Q51559); assay: Modulation of Pseudomonas aeruginosa lacZ-fused rhlA expressed in Escherichia coli DH5alpha co-expressing Ptac-rhlR assessed as C4-AHL-induced effect at 0.58 mM after 4 hrs by beta-galactosidase assay relative to control; method in brief: as §2
[8] = molecular target: T1, Acyl-homoserine-lactone synthase (Pseudomonas aeruginosa (strain ATCC 15692 / PAO1 / 1C / PRS 101 / LMG12228)); assay: Modulation of Pseudomonas aeruginosa lacZ-fused lasI expressed in Escherichia coli DH5alpha co-expressing pBAD-lasR assessed as 3-oxo-C12-AHL-induced effect at 0.87 mM after 3 hrs by beta-galactosidase assay relative to control; method in brief: as §1
[9] = molecular target: T2, Transcriptional activator protein LasR (Pseudomonas aeruginosa (strain ATCC 15692 / PAO1 / 1C / PRS 101 / LMG12228), UniProt P25084); assay: Inhibition of Pseudomonas aeruginosa LasR
T2 sequence (P25084 whole entry): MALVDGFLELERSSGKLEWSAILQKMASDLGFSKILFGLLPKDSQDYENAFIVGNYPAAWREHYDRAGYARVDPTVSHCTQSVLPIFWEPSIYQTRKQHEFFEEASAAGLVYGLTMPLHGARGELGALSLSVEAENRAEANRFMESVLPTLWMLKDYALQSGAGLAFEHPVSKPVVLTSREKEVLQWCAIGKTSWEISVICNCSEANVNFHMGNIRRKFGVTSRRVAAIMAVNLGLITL

[10] = molecular target: 3-(3-hydroxydecanoyloxy)decanoate synthase (Pseudomonas aeruginosa (strain ATCC 15692 / PAO1 / 1C / PRS 101 / LMG12228)) (UniProt Q51559); assay: Modulation of Pseudomonas aeruginosa lacZ-fused rhlA expressed in Escherichia coli DH5alpha co-expressing Ptac-rhlR assessed as C4-AHL-induced effect at 0.93 mM after 4 hrs by beta-galactosidase assay relative to control; method in brief: as §2
[11] = molecular target: T1, Acyl-homoserine-lactone synthase (Pseudomonas aeruginosa (strain ATCC 15692 / PAO1 / 1C / PRS 101 / LMG12228)); assay: Modulation of Pseudomonas aeruginosa lacZ-fused lasI expressed in Escherichia coli DH5alpha co-expressing pBAD-lasR assessed as 3-oxo-C12-AHL-induced effect at 0.93 mM after 3 hrs by beta-galactosidase assay relative to control; method in brief: as §1
[12] = molecular target: 3-(3-hydroxydecanoyloxy)decanoate synthase (Pseudomonas aeruginosa (strain ATCC 15692 / PAO1 / 1C / PRS 101 / LMG12228)) (UniProt Q51559); assay: Modulation of Pseudomonas aeruginosa lacZ-fused rhlA expressed in Escherichia coli DH5alpha co-expressing Ptac-rhlR assessed as C4-AHL-induced effect at 0.23 mM after 4 hrs by beta-galactosidase assay relative to control; method in brief: as §3
[13] = molecular target: 3-(3-hydroxydecanoyloxy)decanoate synthase (Pseudomonas aeruginosa (strain ATCC 15692 / PAO1 / 1C / PRS 101 / LMG12228)) (UniProt Q51559); assay: Modulation of Pseudomonas aeruginosa lacZ-fused rhlA expressed in Escherichia coli DH5alpha co-expressing Ptac-rhlR assessed as C4-AHL-induced effect at 0.70 mM after 4 hrs by beta-galactosidase assay relative to control; method in brief: as §2
[14] = molecular target: T1, Acyl-homoserine-lactone synthase (Pseudomonas aeruginosa (strain ATCC 15692 / PAO1 / 1C / PRS 101 / LMG12228)); assay: Modulation of Pseudomonas aeruginosa lacZ-fused lasI expressed in Escherichia coli DH5alpha co-expressing pBAD-lasR assessed as 3-oxo-C12-AHL-induced effect at 0.23 mM after 3 hrs by beta-galactosidase assay relative to control; method in brief: as §1
[15] = molecular target: T1, Acyl-homoserine-lactone synthase (Pseudomonas aeruginosa (strain ATCC 15692 / PAO1 / 1C / PRS 101 / LMG12228)); assay: Modulation of Pseudomonas aeruginosa lacZ-fused lasI expressed in Escherichia coli DH5alpha co-expressing pBAD-lasR assessed as 3-oxo-C12-AHL-induced effect at 0.47 mM after 3 hrs by beta-galactosidase assay relative to control; method in brief: as §1
[16] = molecular target: 3-(3-hydroxydecanoyloxy)decanoate synthase (Pseudomonas aeruginosa (strain ATCC 15692 / PAO1 / 1C / PRS 101 / LMG12228)) (UniProt Q51559); assay: Modulation of Pseudomonas aeruginosa lacZ-fused rhlA expressed in Escherichia coli DH5alpha co-expressing Ptac-rhlR assessed as C4-AHL-induced effect at 0.47 mM after 4 hrs by beta-galactosidase assay relative to control; method in brief: as §3
[17] = molecular target: T1, Acyl-homoserine-lactone synthase (Pseudomonas aeruginosa (strain ATCC 15692 / PAO1 / 1C / PRS 101 / LMG12228)); assay: Modulation of Pseudomonas aeruginosa lacZ-fused lasI expressed in Escherichia coli DH5alpha co-expressing pBAD-lasR assessed as 3-oxo-C12-AHL-induced effect at 0.70 mM after 3 hrs by beta-galactosidase assay relative to control; method in brief: as §1

Q: `CCCSC[C@@H]1CCC(=O)N1` was tested. Which Activity [1] did it give?
A: 90%

Q: And the Activity [2]?
A: 43%

Q: What about the Activity [3] of the same molecule?
A: 108%

Q: And the Activity [4]?
A: 72%

Q: And the Activity [5]?
A: 104%

Q: And the Activity [6]?
A: 104%

Q: What about the Activity [7] of the same molecule?
A: 118%

Q: What about the Activity [8] of the same molecule?
A: 51%

Q: With `CCCCCCCCCC(=O)CC(=O)NC1CCCCC1=O` (centres undefined) as the molecule, how does the IC50 [9] read?
A: 10 µM

Q: For `O=C(Cc1cccc([N+](=O)[O-])c1)N[C@H]1CCOC1=O`, which IC50 [9] is on record?
A: 0.61 µM

Q: `CCCCCCSC[C@@H]1CCC(=O)N1` was tested. Which Activity [10] did it give?
A: 145%

Q: What about the Activity [11] of the same molecule?
A: 61%

Q: What about the Activity [12] of the same molecule?
A: 126%

Q: And the Activity [13]?
A: 130%

Q: What about the Activity [14] of the same molecule?
A: 106%

Q: What about the Activity [15] of the same molecule?
A: 87%

Q: And the Activity [16]?
A: 126%

Q: What about the Activity [17] of the same molecule?
A: 74%

Q: How did the IC50 [9] turn out when `CCCCCCCCCCCC(=O)N[C@H]1CCOC1=O` was run?
A: 0.04 µM
